Reference: the M2OR odorant receptor database

Legend:
Settings in all cases: stereoisomer not certain
[1] = target: T1, UniProt Q8VF43
T1 sequence (whole entry): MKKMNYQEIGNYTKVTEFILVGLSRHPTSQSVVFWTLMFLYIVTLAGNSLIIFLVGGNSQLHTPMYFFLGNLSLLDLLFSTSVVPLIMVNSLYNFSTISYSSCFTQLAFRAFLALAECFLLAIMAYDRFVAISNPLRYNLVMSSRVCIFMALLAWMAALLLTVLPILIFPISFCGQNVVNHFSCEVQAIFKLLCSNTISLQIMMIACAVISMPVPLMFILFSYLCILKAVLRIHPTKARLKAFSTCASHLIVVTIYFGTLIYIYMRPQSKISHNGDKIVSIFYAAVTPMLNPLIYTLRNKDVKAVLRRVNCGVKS
Procedure, shortened: (§1)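 Assay methods differ from source to source, frequently being transient luciferase assays in mammalian cell lines. For each receptor–molecule pair, the label responsive (active) applies when the original authors judged the measured signal statistically different from baseline, and non-responsive (inactive) applies otherwise.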

[2] = target: T2, UniProt Q8VF52
T2 sequence (whole entry): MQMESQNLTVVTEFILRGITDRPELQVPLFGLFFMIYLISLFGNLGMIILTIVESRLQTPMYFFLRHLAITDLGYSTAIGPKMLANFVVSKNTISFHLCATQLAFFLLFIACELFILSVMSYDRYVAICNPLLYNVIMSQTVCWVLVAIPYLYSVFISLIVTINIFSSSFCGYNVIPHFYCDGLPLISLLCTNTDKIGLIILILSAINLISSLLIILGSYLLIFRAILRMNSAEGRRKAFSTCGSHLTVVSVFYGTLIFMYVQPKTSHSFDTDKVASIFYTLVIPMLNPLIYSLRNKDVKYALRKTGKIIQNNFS
Procedure, shortened: as §1

[3] = target: T3, UniProt Q8VFM8
T3 sequence (whole entry): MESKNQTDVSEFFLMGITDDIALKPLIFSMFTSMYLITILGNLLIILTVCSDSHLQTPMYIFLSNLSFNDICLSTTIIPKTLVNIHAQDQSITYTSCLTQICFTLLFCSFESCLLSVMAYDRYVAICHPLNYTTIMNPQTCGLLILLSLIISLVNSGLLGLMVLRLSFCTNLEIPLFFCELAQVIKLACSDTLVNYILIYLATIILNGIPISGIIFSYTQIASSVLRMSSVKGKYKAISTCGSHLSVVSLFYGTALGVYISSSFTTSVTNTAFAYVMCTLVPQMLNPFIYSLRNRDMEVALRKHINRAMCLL
Procedure, shortened: as §1

[4] = target: T4, UniProt Q8VFP5
T4 sequence (whole entry): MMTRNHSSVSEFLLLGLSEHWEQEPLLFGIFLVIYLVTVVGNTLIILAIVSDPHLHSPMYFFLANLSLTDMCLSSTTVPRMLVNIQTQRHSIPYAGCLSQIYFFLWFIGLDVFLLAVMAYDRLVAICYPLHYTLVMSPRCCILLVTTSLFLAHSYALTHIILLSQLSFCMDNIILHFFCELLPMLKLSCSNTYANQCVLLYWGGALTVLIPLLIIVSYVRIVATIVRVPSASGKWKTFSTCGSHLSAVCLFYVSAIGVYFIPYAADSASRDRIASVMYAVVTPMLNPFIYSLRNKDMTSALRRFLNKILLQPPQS
Procedure, shortened: as §1

[5] = target: T5, UniProt Q8VG01
T5 sequence (whole entry): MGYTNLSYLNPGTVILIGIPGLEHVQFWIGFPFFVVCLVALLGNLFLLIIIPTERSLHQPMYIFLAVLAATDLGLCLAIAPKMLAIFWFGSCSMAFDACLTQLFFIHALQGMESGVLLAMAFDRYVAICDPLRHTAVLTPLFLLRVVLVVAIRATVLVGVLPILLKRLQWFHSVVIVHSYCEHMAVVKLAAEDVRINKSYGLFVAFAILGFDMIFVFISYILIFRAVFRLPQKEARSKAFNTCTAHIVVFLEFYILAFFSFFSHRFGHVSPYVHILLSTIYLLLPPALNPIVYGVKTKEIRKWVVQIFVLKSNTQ
Procedure, shortened: as §1

[6] = target: UniProt Q8VF87
Procedure, shortened: as §1

[7] = target: UniProt Q8VFV2
Procedure, shortened: as §1

[8] = target: UniProt Q8VFV3
Procedure, shortened: as §1

[9] = target: UniProt Q8VFV8
Procedure, shortened: as §1

[10] = target: UniProt Q8VFW7
Procedure, shortened: as §1

Measured: odorant receptor agonist call

UniProt Q8VFV2, sequence (Q8VFV2 as listed by the source): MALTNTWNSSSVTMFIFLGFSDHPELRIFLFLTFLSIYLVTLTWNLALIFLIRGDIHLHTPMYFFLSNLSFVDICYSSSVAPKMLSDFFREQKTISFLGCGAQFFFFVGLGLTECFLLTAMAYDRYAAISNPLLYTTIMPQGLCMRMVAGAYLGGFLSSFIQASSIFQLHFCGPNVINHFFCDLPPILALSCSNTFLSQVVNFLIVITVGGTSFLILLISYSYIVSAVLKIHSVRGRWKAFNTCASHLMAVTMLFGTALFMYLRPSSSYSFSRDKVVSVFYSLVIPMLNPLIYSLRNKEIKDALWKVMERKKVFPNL
UniProt Q8VF87, sequence (Q8VF87 as listed by the source): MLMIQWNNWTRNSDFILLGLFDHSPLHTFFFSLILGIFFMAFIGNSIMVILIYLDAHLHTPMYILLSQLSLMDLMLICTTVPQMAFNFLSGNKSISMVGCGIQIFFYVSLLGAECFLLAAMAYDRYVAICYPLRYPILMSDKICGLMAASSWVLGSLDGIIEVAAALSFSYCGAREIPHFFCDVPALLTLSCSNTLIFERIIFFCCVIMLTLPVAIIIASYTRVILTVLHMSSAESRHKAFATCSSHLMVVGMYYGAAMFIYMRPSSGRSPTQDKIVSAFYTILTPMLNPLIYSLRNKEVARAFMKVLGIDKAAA
UniProt Q8VFV8, sequence (Q8VFV8 as listed by the source): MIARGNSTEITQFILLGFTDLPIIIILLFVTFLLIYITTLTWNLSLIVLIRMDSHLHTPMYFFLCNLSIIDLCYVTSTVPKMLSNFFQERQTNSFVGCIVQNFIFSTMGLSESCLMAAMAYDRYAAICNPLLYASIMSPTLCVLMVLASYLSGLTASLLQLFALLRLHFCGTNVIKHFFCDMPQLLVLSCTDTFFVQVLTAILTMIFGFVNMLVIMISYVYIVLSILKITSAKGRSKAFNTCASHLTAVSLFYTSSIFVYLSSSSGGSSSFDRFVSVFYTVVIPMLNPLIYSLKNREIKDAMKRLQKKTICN
UniProt Q8VFV3, sequence (Q8VFV3 as listed by the source): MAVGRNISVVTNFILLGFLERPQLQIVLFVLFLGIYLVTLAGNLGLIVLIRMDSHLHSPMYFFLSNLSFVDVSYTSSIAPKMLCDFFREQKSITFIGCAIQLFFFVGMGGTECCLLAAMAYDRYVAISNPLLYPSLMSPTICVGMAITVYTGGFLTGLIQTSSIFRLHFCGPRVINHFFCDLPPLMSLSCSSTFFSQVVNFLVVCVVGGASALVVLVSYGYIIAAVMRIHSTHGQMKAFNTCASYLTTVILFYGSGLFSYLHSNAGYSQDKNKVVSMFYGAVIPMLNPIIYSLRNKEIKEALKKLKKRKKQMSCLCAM
UniProt Q8VFW7, sequence (Q8VFW7 as listed by the source): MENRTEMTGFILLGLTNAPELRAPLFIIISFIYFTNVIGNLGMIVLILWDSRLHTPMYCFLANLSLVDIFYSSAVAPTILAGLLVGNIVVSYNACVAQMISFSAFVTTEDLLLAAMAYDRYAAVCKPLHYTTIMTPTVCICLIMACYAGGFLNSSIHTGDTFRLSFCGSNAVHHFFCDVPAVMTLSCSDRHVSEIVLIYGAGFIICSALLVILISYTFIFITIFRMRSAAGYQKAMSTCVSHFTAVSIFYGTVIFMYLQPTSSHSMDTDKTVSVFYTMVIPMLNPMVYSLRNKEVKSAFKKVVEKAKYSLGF

COc1cnccn1
inactive: [1] | [2] | [3] | [4] | [5]

C=CC(=C)CCC=C(C)CCC=C(C)C
inactive: [1] | [2] | [3] | [4] | [5]

CCSCC
inactive: [1] | [2] | [3] | [4] | [5]

COc1ccccc1
inactive: [1] | [2] | [3] | [4] | [5]

CC=CC(=O)C1=C(C)CCCC1(C)C
inactive: [1] | [3] | [4] | [5]
active: [2]

c1ccc2ncccc2c1
inactive: [1] | [3] | [4] | [5]
active: [2]

CC1CC=CCCCCCCCCCC(=O)C1 (stereo not given)
inactive: [1] | [2] | [3] | [4] | [5]

C=CC(=O)CCCCC
inactive: [1] | [2] | [3] | [4] | [5]

CSSSC
inactive: [1] | [2] | [3] | [4] | [5]

CCCCCCC(=O)OCCCC
inactive: [1] | [2] | [3] | [4]
active: [5]

C=C1C2CCC(C2)C1(C)C (stereo not given)
inactive: [1] | [2] | [3] | [4] | [5]

O=C(OCc1ccccc1)c1ccccc1O
inactive: [1] | [2] | [3] | [4] | [5]

CC(=O)OC1(C)CCC23CC1C(C)(C)C2CCC3C (stereo not given)
inactive: [3] | [4] | [5]
active: [1] | [2]

CCCC=O
inactive: [1] | [2] | [3] | [4] | [5]

CC=C(C)C=O
inactive: [1] | [2] | [3] | [4] | [5]

CCCCCC=CCCC=O
inactive: [1] | [2] | [3] | [4] | [5]

CCOC(=O)CC(C)C
inactive: [1] | [2] | [3] | [4] | [5]

Cc1ccc(C(C)C)c(O)c1
inactive: [1] | [2] | [3] | [4] | [5]

Cc1ccc(OC(=O)C(C)C)cc1
inactive: [1] | [2] | [3] | [4] | [5]

OCCCCCCCCCO
inactive: [1] | [2] | [3] | [4] | [5]

CCc1ncc(C)nc1CC
inactive: [1] | [2] | [3] | [4] | [5]

CCCCCCCCC=CC=O
inactive: [1] | [2] | [3] | [4] | [5]

CNc1ccccc1C(=O)OC
inactive: [1] | [2] | [3] | [4] | [5]

CC1CCC(C(C)C)C(=O)C1 (stereo not given)
inactive: [1] | [2] | [3] | [4] | [5]

CC(C)=CCCC(C)=CCOC(=O)C(C)C
inactive: [1] | [2] | [3] | [4] | [5]

CC(CC=O)CCCC(C)(C)O (stereo not given)
inactive: [1] | [2] | [3] | [4] | [5]

CCc1occc(=O)c1O
inactive: [1] | [2] | [3] | [4] | [5]

CCCCCCCCOC=O
inactive: [1] | [2] | [3] | [4] | [5]

Cc1ccc2c(c1)OCC(=O)CO2
inactive: [1] | [2] | [3] | [4] | [5]

CCCO
inactive: [1] | [2] | [3] | [4] | [5]

CCCCCCCCCCOC(C)=O
inactive: [1] | [2] | [3] | [4] | [5]

CCCC(C)C(=O)OCC (stereo not given)
inactive: [1] | [2] | [3] | [4] | [5]

C1CCOCC1
inactive: [1] | [2] | [3] | [4] | [5]

CCCCCOC(=O)CC
inactive: [1] | [2] | [3] | [4] | [5]

CCC(C)O (stereo not given)
inactive: [1] | [2] | [3] | [4] | [5]

CCC(S)C(C)CO (stereo not given)
inactive: [6]

CC1CCCCCCCCCCCCC(=O)C1 (stereo not given)
inactive: [7] | [8] | [9] | [10]
